Measured values reported in ChEMBL document CHEMBL3779809, “Bioactive Enmein-Type ent-Kaurane Diterpenoids from Isodon phyllostachys” (J Nat Prod, 2016).
The source made the active and inactive calls. No cut-off for these calls is given here.

How the values were obtained:
[1] = test system: A549; assay: Cytotoxicity against human A549 cells assessed growth inhibition at 40 uM after 48 hrs by MTS assay relative to control; type: functional
Outline: (§1)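 Cultured in RPMI-1640 or DMEM with 10% FBS at 37 °C under 5% CO2. Cells seeded, given 12 h at 37 °C, then treated with compound at 40 μM for 48 h. Growth inhibition measured by MTS assay (formazan colorimetry).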

[2] = test system: HL-60; assay: Cytotoxicity against human HL60 cells assessed growth inhibition at 40 uM after 48 hrs by MTS assay relative to control; type: functional; outline: as §1
[3] = test system: SW480; assay: Cytotoxicity against human SW480 cells assessed growth inhibition at 40 uM after 48 hrs by MTS assay relative to control; type: functional; outline: as §1
[4] = test system: A549; assay: Cytotoxicity against human A549 cells assessed as cell viability after 48 hrs by MTS assay; type: functional, cell-based; conditions: A549, 48 h
Outline: (§2)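 Cells grown in RPMI-1640 or DMEM with 10% FBS at 37 °C, 5% CO2. Seeded, incubated 12 h, then exposed to a range of concentrations in triplicate for 48 h. Viability read by MTS reduction to formazan. IC50 calculated by Reed and Muench method; cis-platin positive control.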

[5] = test system: SW480; assay: Cytotoxicity against human SW480 cells assessed as cell viability after 48 hrs by MTS assay; type: functional, cell-based; conditions: SW480, 48 h; outline: as §2
[6] = test system: MCF7; assay: Cytotoxicity against human MCF7 cells assessed as cell viability after 48 hrs by MTS assay; type: functional, cell-based; conditions: MCF7, 48 h; outline: as §2
[7] = test system: MCF7; assay: Cytotoxicity against human MCF7 cells assessed growth inhibition at 40 uM after 48 hrs by MTS assay relative to control; type: functional; outline: as §1
[8] = Cytotoxicity against human SMMC7721 cells assessed as cell viability after 48 hrs by MTS assay; type: functional, cell-based; conditions: SMMC-7721, 48 h; outline: as §2
[9] = test system: SMMC-7721; assay: Cytotoxicity against human SMMC7721 cells assessed growth inhibition at 40 uM after 48 hrs by MTS assay relative to control; type: functional; outline: as §1
[10] = Cytotoxicity against human HL60 cells assessed as cell viability after 48 hrs by MTS assay; type: functional, cell-based; conditions: HL-60, 48 h; outline: as §2

SMILES | growth inhibition (GI) [1] | growth inhibition (GI) [2] | growth inhibition (GI) [3] | IC50 [4] | IC50 [5] | IC50 [6] | growth inhibition (GI) [7] | IC50 [8] | growth inhibition (GI) [9] | IC50 [10]
C[C@H]1C(=O)[C@]23C[C@@H]1CC[C@H]2C12[C@H](O)OC[C@@H]1C(C)(C)CC[C@@H]2OC3=O (stereo not given in full) | inactive | inactive | inactive | > 40 µM | > 40 µM | > 40 µM | inactive | > 40 µM | inactive | > 40 µM
CO[C@H]1O[C@@H](O)[C@@H]2C(C)(C)CC[C@@H]3OC(=O)[C@@]45C[C@H](CC[C@H]4C132)[C@@H](C)C5=O (stereo not given in full) | inactive | inactive | inactive | > 40 µM | > 40 µM | > 40 µM | inactive | > 40 µM | inactive | > 40 µM
C=C1[C@H]2CC[C@@H]3[C@](C2)(C(=O)O[C@H]2C[C@@H]4OC5O[C@@H](O)[C@H](C4(C)C)[C@@]523)[C@@H]1O | inactive | inactive | inactive | > 40 µM | > 40 µM | > 40 µM | inactive | > 40 µM | inactive | > 40 µM
C[C@@H]1C(=O)[C@]23C[C@@H]1CC[C@H]2C12CO[C@@H](O)[C@@H]1C(C)(C)CC[C@@H]2OC3=O (stereo not given in full) | inactive | inactive | inactive | > 40 µM | > 40 µM | > 40 µM | inactive | > 40 µM | inactive | > 40 µM
C=C1[C@H]2C[C@@H](O)[C@H]3C45CO[C@@H]6OC[C@](C)(CC[C@@H]4OC(=O)[C@]3(C2)[C@@H]1O)[C@@H]65 (stereo not given in full) | inactive | inactive | inactive | > 40 µM | > 40 µM | > 40 µM | inactive | > 40 µM | inactive | > 40 µM
COC[C@H]1C(=O)[C@]23C[C@@H]1C[C@@H](O)[C@H]2C12CO[C@@H](O)[C@@H]1C(C)(C)CC[C@@H]2OC3=O (stereo not given in full) | inactive | inactive | inactive | > 40 µM | > 40 µM | > 40 µM | inactive | > 40 µM | inactive | > 40 µM
C[C@H]1C(=O)[C@]23C[C@@H]1CC[C@H]2C12CO[C@@H](O)[C@@H]1C(C)(C)[C@@H](O)C[C@@H]2OC3=O (stereo not given in full) | inactive | inactive | inactive | > 40 µM | > 40 µM | > 40 µM | inactive | > 40 µM | inactive | > 40 µM
CO[C@@H]1O[C@@H](O)[C@@H]2C(C)(C)CC[C@@H]3OC(=O)[C@@]45C[C@H](CC[C@H]4C132)[C@@H](C)C5=O (stereo not given in full) | inactive | inactive | inactive | > 40 µM | > 40 µM | > 40 µM | inactive | > 40 µM | inactive | > 40 µM
CC1(C)[C@@H]2C[C@@H]3OC(=O)[C@@]45C[C@H](CC[C@H]4[C@]34C(O[C@@H](O)[C@H]14)O2)[C@](C)(O)C5=O | inactive | inactive | inactive | > 40 µM | > 40 µM | > 40 µM | inactive | > 40 µM | inactive | > 40 µM
C[C@H]1C(=O)[C@]23C[C@@H]1C[C@@H](O)[C@H]2C12CO[C@@H](O)[C@@H]1C(C)(C)CC[C@@H]2OC3=O (stereo not given in full) | inactive | inactive | inactive | > 40 µM | > 40 µM | > 40 µM | inactive | > 40 µM | inactive | > 40 µM
C[C@H]1C(=O)[C@]23C[C@@H]1CC[C@H]2C12C(O)O[C@@H](O)[C@@H]1C(C)(C)CC[C@@H]2OC3=O (stereo not given in full) | inactive | inactive | inactive | > 40 µM | > 40 µM | > 40 µM | inactive | > 40 µM | inactive | > 40 µM
C=C1[C@H]2CC[C@H]3C45C(O)O[C@@H](OC)[C@@H]4C(C)(C)CC[C@@H]5OC(=O)[C@]3(C2)[C@@H]1O (stereo not given in full) | inactive | inactive | inactive | > 40 µM | > 40 µM | > 40 µM | inactive | > 40 µM | inactive | > 40 µM
CO[C@@H]1OC(O)C23[C@H](CCC(C)(C)[C@@H]12)OC(=O)[C@@]12C[C@H](CC[C@@H]31)[C@@H](C)C2=O (stereo not given in full) | inactive | inactive | inactive | > 40 µM | > 40 µM | > 40 µM | inactive | > 40 µM | inactive | > 40 µM
COC[C@@H]1C(=O)[C@]23C[C@@H]1C[C@@H](O)[C@H]2C12CO[C@@H](O)[C@@H]1C(C)(C)CC[C@@H]2OC3=O (stereo not given in full) | inactive | inactive | inactive | > 40 µM | > 40 µM | > 40 µM | inactive | > 40 µM | inactive | > 40 µM
C[C@]12CC[C@@H]3OC(=O)[C@@]45C[C@H](C[C@@H](O)[C@@H]4[C@]34CO[C@H](OC1)[C@H]24)[C@@]1(CCC2=C(O1)[C@]13C[C@@H]2C[C@@H](O)[C@@H]1[C@]12CO[C@@H]4OC[C@](C)(CC[C@@H]1OC3=O)[C@@H]42)C5=O | inactive | inactive | inactive | > 40 µM | > 40 µM | > 40 µM | inactive | > 40 µM | inactive | > 40 µM
C[C@H]1C(=O)[C@]23C[C@@H]1CC[C@H]2C12[C@H](CCC(C)(C)[C@H]1CO[C@@H]2O)OC3=O (stereo not given in full) | inactive | inactive | inactive | > 40 µM | > 40 µM | > 40 µM | inactive | > 40 µM | inactive | > 40 µM
C=C1C(=O)[C@]23C[C@@H]1C[C@@H](O)[C@H]2C12C(O)O[C@@H]4OC(O)[C@](C)(CC[C@@H]1OC3=O)[C@@H]42 (stereo not given in full) | inactive | inactive | inactive | > 40 µM | > 40 µM | > 40 µM | inactive | > 40 µM | inactive | > 40 µM
C[C@H]1C(=O)[C@]23C[C@@H]1CC[C@H]2C12CO[C@@H](O)[C@@H]1C(C)(C)CC[C@@H]2OC3=O (stereo not given in full) | inactive | inactive | inactive | > 40 µM | > 40 µM | > 40 µM | inactive | > 40 µM | inactive | > 40 µM
C=C1C(=O)[C@]23C[C@@H]1C[C@@H](O)[C@H]2C12CO[C@@H](O)[C@@H]1C(C)(C)[C@@H](O)C[C@@H]2OC3=O (stereo not given in full) | inactive | inactive | inactive | > 40 µM | > 40 µM | > 40 µM | inactive | > 40 µM | inactive | > 40 µM
